Results of several laboratories.
Organism: Staphylococcus aureus
Read-out: microbial growth

Structure (SMILES)	method	strain	time	notes	MIC
CNc1cccc2cc(C(=O)Nc3ccc(C(=O)O)cc3)c(=O)[nH]c12		ATCC29213			16 µg/mL
Nc1nccc(Oc2ccc(NC(=O)c3c[nH]cc(-c4ccc(F)cc4)c3=O)cc2F)c1Cl		NCTC8325			> 30 µM
Cc1ccc(C)n1-c1ccc(-c2nnc(-c3ccc(Br)cc3)[nH]2)cc1	broth dilution	ATCC11632	18 h		1 µg/mL
Clc1ccc(-c2nc3ccccc3[nH]2)cc1Cl	broth dilution	ATCC29213 MSSA			32 µg/mL
CCOc1ccc(-c2nc3cc(-c4nc5cc(N6CCN(C)CC6)ccc5[nH]4)ccc3[nH]2)cc1	broth dilution	29213	24 h		2 to 4 µg/mL
O=C1NC(=S)N/C1=C\c1ccc(-c2ccc(N(c3ccccc3)c3ccccc3)cc2)c2ccccc12	broth dilution	ATCC43300			> 1000 µg/mL
CC(C)n1nc(-c2ccc3oc(N)nc3c2)c2c(N)ncnc21		NCTC8325			> 30 µM
CC1(C)S[C@@H]2[C@H](NC(=O)COc3ccccc3)C(=O)N2[C@H]1C(=O)O	broth dilution	ATCC25923	18 h		2 µg/mL
Cc1ccc2nc(-c3ccc([N+](=O)[O-])cc3)n(Cc3ccc(Cl)cc3)c2c1	broth dilution	ATCC29213 MSSA			8 µg/mL
COc1cccc(OC)c1C(=O)N[C@@H]1C(=O)N2[C@@H]1SC(C)(C)[C@@H]2C(=O)O		147		clinical isolate	6.25 µM
c1ccc2c(-c3cnn4cc(-c5ccc(N6CCNCC6)cc5)cnc34)ccnc2c1		NCTC8325			> 30 µM
Brc1ccc(NCc2ccc(Oc3ccccn3)cc2)cc1					> 6.2 µg/mL
O=C(C[n+]1cc(-c2ccc(Cl)cc2)n2c1CCC2)Nc1ccc(Cl)c(Cl)c1					4 µg/mL
CC(=O)NC[C@H]1CN(c2ccc(N3CCOCC3)c(F)c2)C(=O)O1	broth dilution	MRSA NRS382 USA100		drug-resistant strain	2 µg/mL
C[C@H]1c2cccc(O)c2C(=O)C2=C(O)[C@]3(O)C(=O)C(C(N)=O)=C(O)[C@@H](N(C)C)[C@@H]3[C@@H](O)[C@@H]21				clinical isolate	6.25 µg/mL
C[C@@H]1[C@H](O)[C@@H](C)/C=C/C=C/C=C/C=C/C=C/C=C/C=C/[C@H](O[C@@H]2O[C@H](C)[C@@H](O)[C@H](N)[C@@H]2O)C[C@@H]2O[C@](O)(C[C@@H](O)C[C@@H](O)[C@H](O)CC[C@@H](O)C[C@@H](O)CC(=O)O[C@H]1C)C[C@H](O)[C@H]2C(=O)O	broth dilution	MB2865			> 128 µg/mL
C[C@@H](O)[C@H]1C(=O)N2C(C(=O)O)=C(S[C@@H]3CN[C@H](C(=O)N(C)C)C3)[C@H](C)[C@H]12	broth dilution	KCTC1621	16 h		8 µM
Cc1ccc2nc(-c3ccc(F)cc3)n(Cc3ccccc3)c2c1	broth dilution	ATCC29213 MSSA			64 µg/mL
C/C(=C\c1ccc(C#N)cc1)C(=O)Nc1ccc(C(=O)N[C@@H](CC(N)=O)C(=O)Nc2ccc(C(=O)Nc3ccc(C(=O)Nc4ccc(C(=O)O)cc4)c(O)c3OCC(C)C)cc2)cc1		ATCC29213			0.06 µg/mL
CNC(=O)c1nn(C)c2c1C(C)(C)Cc1cnc(Nc3ccc(N4CCN(C)CC4)cc3)nc1-2		NCTC8325			> 30 µM
c1cncc(-c2nc3ccccc3[nH]2)c1	broth dilution	ATCC29213 MSSA			128 µg/mL

Structure (SMILES)	method	strain	time	notes	MIC
CNC(=O)c1ccc(C)c(-n2c(C)cc(OCc3ccc(F)cc3F)c(Br)c2=O)c1		NCTC8325			> 30 µM
C[n+]1ccc(/C=C2\Sc3ccccc3N2CCCN2CCCCC2)c2ccccc21.[I-]	broth dilution	ATCCBAA44			4 µg/mL
O=C(O)CN1C(=O)/C(=C/c2c3ccccc3c(-c3ccc(N(c4ccccc4)c4ccccc4)cc3)c3ccccc23)NC1=S	broth dilution	ATCC25923			> 1000 µg/mL
C/C=C(\C)c1cc(O)c(C)c(OC(=O)c2c(C)cc(O)c(Cl)c2O)c1	broth dilution	6917			32 µg/mL
CC(C)Oc1c(NC(=O)c2ccc(NC(=O)[C@H](CC(N)=O)NC(=O)c3ccc(NC(=O)c4ccc(C#N)cc4)cc3)cc2)ccc(C(=O)N[C@@H]2CONC2=O)c1O		ATCC29213			> 64 µg/mL
O=C1NN=C(N=Cc2ccccc2)C1=NNn1c(-c2ccccc2)nc2ccccc2c1=O	broth dilution		24 h		57.1 µM
O=C(Nc1ncc([N+](=O)[O-])s1)C1CCCCC1	broth dilution	MRSA			125 µM
c1ccc2[nH]c(-c3ccncc3)nc2c1	broth dilution	ATCC29213 MSSA			128 µg/mL
N#C/C(=C\c1ccc(O)c(O)c1)C(=O)NCc1ccccc1		NCTC8325			> 30 µM
O=C1NC(=S)N/C1=C\c1ccc(-c2ccc(N(c3ccccc3)c3ccccc3)cc2)cc1	broth dilution	ATCC43300			> 1000 µg/mL
O=C(CCc1cc(O)c(O)c(O)c1)NCCCCCCCC[P+](c1ccccc1)(c1ccccc1)c1ccccc1.[Br-]	broth dilution	ATCC43300 MRSA	18 h		8 µg/mL
CC1(C)S[C@@H]2[C@H](NC(=O)[C@H](N)c3ccccc3)C(=O)N2[C@H]1C(=O)O	broth dilution	MRSA			32 µg/mL
C=CC1(C)CC(OC(=O)CSCCCCCN(C)C)C2(C)C(C)CCC3(CCC(=O)C32)C(C)C1O (centres unmarked)					0.5 µg/mL
CC(C)Oc1c(NC(=O)c2ccc(NC(=O)[C@H](CC(N)=O)NC(=O)c3ccc(NC(=O)c4ccc(C#N)s4)cc3)cc2)ccc(C(=O)Nc2ccc(C(=O)O)cc2)c1O		ATCC29213			0.25 µg/mL
Cn1c(SCc2ccc(Cl)cc2)nnc1-c1cncc(C#Cc2ccccc2)c1		MRSA		drug-resistant strain	≥ 20 µg/mL
CS(=O)(=O)CCNCc1ccc(-c2ccc3ncnc(Nc4ccc(OCc5cccc(F)c5)c(Cl)c4)c3c2)o1		NCTC8325			> 30 µM
CN[C@H](CC(C)C)C(=O)N[C@H]1C(=O)N[C@@H](CC(N)=O)C(=O)N[C@H]2C(=O)N[C@H]3C(=O)N[C@H](C(=O)N[C@H](C(=O)O)c4cc(O)cc(O)c4-c4cc3ccc4O)[C@H](O)c3ccc(c(Cl)c3)Oc3cc2cc(c3O[C@@H]2O[C@H](CO)[C@@H](O)[C@H](O)[C@H]2O[C@H]2C[C@](C)(N)[C@H](O)[C@H](C)O2)Oc2ccc(cc2Cl)[C@H]1O	broth dilution	16162			0.5 µg/mL
CC(C)Oc1c(NC(=O)c2ccc(NC(=O)[C@H](CC(N)=O)NC(=O)c3ccc(NC(=O)c4ccc(C#N)cc4)cc3)cc2)ccc(C(=O)Nc2ccncc2)c1O		ATCC29213			> 64 µg/mL
Nc1ncnc2c1c(-c1cnc3[nH]ccc3c1)nn2C1CCCC1		NCTC8325			> 30 µM
CCCCCCCC(=O)Oc1c(C)c(O)c(C(=O)/C=C/c2ccccc2)c(OC)c1C	broth dilution	ATCC25923			> 5000 µg/mL
